Laboratory results published in ChEMBL document CHEMBL5236549, “Discovery of 2-Sulfinyl-Diazabicyclooctane Derivatives, Potential Oral β-Lactamase Inhibitors for Infections Caused by Serine β-Lactamase-Producing Enterobacterales” (J Med Chem, 2021).

What was measured:
[1] = Stability of the compound in phosphate buffer at pH 7.0 assessed as parent compound remaining at 40 degreeC measured after 16 hrs; type: physicochemical; settings: read-out: Stability
How it was run: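 Compound held in pH 7.0 phosphate buffer at 40 °C for 16 h; amount remaining reported as %.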

[2] = system: Escherichia coli; test: Antibacterial activity against Escherichia coli ATCC SR34100 assessed as reduction in bacterial growth by measuring minimum […] concentration incubated for 16 to 24 hrs by CLSI based two-fold serial dilution method; type: functional; settings: time 16-24 hrs
How it was run: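 MPC₁ by broth microdilution: twofold serial dilutions of inhibitor in cation-adjusted Mueller Hinton broth containing ceftibuten at 1 μg/mL. Inoculum about 5 × 10⁴ cfu/well final, set from OD625. Incubation at 35 °C for 16−20 h. […] N = 1.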

[3] = system: Klebsiella pneumoniae; test: Antibacterial activity against Klebsiella pneumoniae SR100758 assessed as inhibition of bacterial growth incubated for 16 to 24 hrs by CLSI based two-fold serial dilution method; type: functional; settings: time 16-24 hrs
How it was run: (§1)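 CLSI broth microdilution in cation-adjusted Mueller Hinton broth, twofold serial dilutions, about 5 × 10⁴ cfu/well from OD625, 35 °C for 16−20 h. MIC is the lowest concentration with no visible growth.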

[4] = system: Klebsiella pneumoniae; test: Antibacterial activity against Klebsiella pneumoniae SR200263 assessed as inhibition of bacterial growth incubated for 16 to 24 hrs by CLSI based two-fold serial dilution method; type: functional; settings: time 16-24 hrs; how it was run: as §1
[5] = system: Klebsiella pneumoniae; test: Antibacterial activity against Klebsiella pneumoniae SR200487 assessed as inhibition of bacterial growth incubated for 16 to 24 hrs by CLSI based two-fold serial dilution method; type: functional; settings: time 16-24 hrs; how it was run: as §1
[6] = system: Enterobacter cloacae; test: Antibacterial activity against Enterobacter cloacae SR200030 assessed as reduction in bacterial growth by measuring minimum […] concentration incubated for 16 to 24 hrs by CLSI based two-fold serial dilution method; type: functional; settings: time 16-24 hrs
How it was run: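 Inhibitor twofold serially diluted in cation-adjusted Mueller Hinton broth containing ceftibuten 1 μg/mL. About 5 × 10⁴ cfu/well, 35 °C for 16−20 h. […] N = 1.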

[7] = Half life in mouse at 10 mg/kg,iv by LC/MS/MS analysis; type: ADME, organism-based; settings: in vivo
How it was run: (§2)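 After iv dosing, T1/2 taken as ln 2/kel, with kel from the slope of the log concentration–time profile. Plasma levels measured by LC/MS/MS with an external standard.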

[8] = Total clearance in mouse at 10 mg/kg,iv by LC/MS/MS analysis; type: ADME, organism-based; settings: in vivo
How it was run: (§3)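 Intravenous dosing (mouse 10, rat 1, dog 5, monkey 5 mg/kg); plasma quantified by LC/MS/MS after methanol precipitation with external standard; AUC by linear trapezoidal approximation; CLtot = dose/AUC.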

[9] = Total clearance in rat at 1 mg/kg,iv by LC/MS/MS analysis; type: ADME, organism-based; settings: in vivo; how it was run: as §3
[10] = AUC in monkey at 5 mg/kg,iv by LC/MS/MS analysis; type: ADME, organism-based, Macaca mulatta; parameters: dose 5 mg/kg, route iv; settings: rhesus monkey, in vivo
How it was run: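 Plasma of the parent acid measured by LC/MS/MS (methanol precipitation, positive ESI, external standard); oral values follow prodrug dosing (rat fed, dog and monkey fasted). AUC from 0 h to last time point by linear trapezoid; F from oral AUC versus iv AUC of the parent. N = 2 (rat, dog), N = 3 (monkey, mouse).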

[11] = Half life in monkey at 5 mg/kg,iv by LC/MS/MS analysis; type: ADME, organism-based, Macaca mulatta; settings: rhesus monkey, in vivo; how it was run: as §2
[12] = Total clearance in monkey at 5 mg/kg,iv by LC/MS/MS analysis; type: ADME, organism-based, Macaca mulatta; settings: rhesus monkey, in vivo; how it was run: as §3
[13] = system: Escherichia coli; test: Antibacterial activity against Escherichia coli ATCC SR34100 assessed as inhibition of bacterial growth incubated for 16 to 20 hrs by CLSI based two-fold serial dilution method
[14] = system: Klebsiella pneumoniae; test: Antibacterial activity against Klebsiella pneumoniae SR09603 assessed as inhibition of bacterial growth incubated for 16 to 20 hrs by CLSI based two-fold serial dilution method
[15] = system: Klebsiella pneumoniae; test: Antibacterial activity against Klebsiella pneumoniae ATCC BAA1705 assessed as inhibition of bacterial growth incubated for 16 to 20 hrs by CLSI based two-fold serial dilution method
[16] = system: Enterobacter cloacae; test: Antibacterial activity against Enterobacter cloacae SR36276 assessed as reduction in bacterial growth by measuring minimum […] concentration incubated for 16 to 20 hrs by CLSI based two-fold serial dilution method; settings: time 16-20 hrs
[17] = system: Klebsiella pneumoniae; test: Antibacterial activity against Klebsiella pneumoniae SR09603 assessed as reduction in bacterial growth by measuring minimum […] concentration incubated for 16 to 20 hrs by CLSI based two-fold serial dilution method; settings: time 16-20 hrs

- remaining at 16 h [1]: 95%
- MIC [3]: > 32 µg/mL
- MIC [4]: 32 µg/mL
- MIC [5]: > 32 µg/mL
- half-life [7]: 24 min
- clearance [8]: 34.7 mL/min/kg
- clearance [9]: 27 mL/min/kg
- AUC [10]: 13800 ng·h/mL
- half-life [11]: 30 min
- clearance [12]: 6.15 mL/min/kg
- MIC [13]: 32 µg/mL
- MIC [14]: 32 µg/mL
- MIC [15]: 32 µg/mL
SMILES: C[S@@+]([O-])[C@@H]1CC[C@@H]2CN1C(=O)N2O[C@H](F)C(=O)[O-].[Na+]
- MPC [2]: 0.125 µg/mL
- MPC [6]: 4 µg/mL
- MPC [16]: 2 µg/mL
- MPC [17]: 0.125 µg/mL
